Assay outcomes (PubChem)
In the library only some 9.2% were active in any assay of this set; here they are far more common.
Autophagy mod: modulators of autophagy | MEF GFP-LC3 puncta imaging; test concentration mostly 10 µM | calls only at 10 µM (by protocol) | 190,000 tested, 0.98% active;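 active means percentage of spot-positive cells more than 3 SD above its plate mean, without a fluorescence outlier flag or 80% toxicity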;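 further: spot-positive cell cutoff set from DMSO-treated cells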
PTEN del growth: growth suppressors of cells with PTEN tumor suppressor deletion; HCT116 PTEN-null viability, CellTiter-Glo, 60 h; stronger effect = lower value; 140,000 tested, 1.2% active; viability, % at 10 µM;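 active means viability at or below a set limit, 4 SD under the median of all tested compounds, cut at about 3.7% in these data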;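 further: PTEN knockout HCT116 line with beta catenin targeted HCT116 as companion control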
Dynein cargo inh: blocks dynein driven cargo transport along microtubules. AID 1381. 220,000 tested, 0.47% active. 3617.4 mouse cells, GR-EGFP nuclear translocation imaging; test concentration mostly 20 µM; stimulated with dexamethasone, 1 µM; stronger effect = lower value. z-score, hits read low;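 active means plate z-score of nuclear minus cytoplasmic receptor signal below a set negative limit, without overly bright fluorescence or cell loss, cut at about -3.5 in these data, passing the limit was not always enough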;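 further: z-score of nuclear minus cytoplasmic ring GR-EGFP intensity difference per well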
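Buffer or medium: tet-free medium with charcoal-stripped serum / Also added: dexamethasone agonist, 1.0 µM final, for 30 min / Timing: induction 48 h, compound 1 h, agonist 30 min / Measured by: high-content fluorescence imaging after fixation / Read-out: nuclear-to-cytoplasmic GR-EGFP distribution per well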
bCat KO growth: beta-catenin-lacking colon tumor cell growth suppression. HCT116 beta-catenin knockout viability, CellTiter-Glo, 60 h; stronger effect = lower value. viability, % at 10 µM. 140,000 tested, 1.5% active. AID 818;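 active means viability at or under a set limit, the compound median less 4 SD, cut at about 6% in these data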;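 further: 0% = Hyamine 1622 control at 20 µM and 100% = untreated cell control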
Lmaj promast: reduces viability of Leishmania major promastigotes; resazurin fluorescence viability; inhibition, % at 10 µM; 200,000 tested, 9% active; in the data active means inhibition above about 50%;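 further: promastigotes grown with compound for 44 hours at 28 °C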
Numbers without * were called inactive; i = inactive; · = no result given; + = active, no number.

SMILES	Autophagy mod	PTEN del growth	Dynein cargo inh	bCat KO growth	Lmaj promast
CN1CCN(S(=O)(=O)c2ccc(N3CCc4ccccc4C3)nc2)CC1	i	·	0.38	·	94*
COc1cccc2c1OCC(CN1CCN(CCC(C)C)C(CCO)C1)=C2 (stereo not drawn)	i	·	0.24	·	70*
Cc1nn(Cc2c(F)c(F)c(F)c(F)c2F)c(C)c1NC(=O)c1ccc(COc2ccc(Cl)cc2Cl)o1	i	14	-0.55	4.7*	27
O=C(Cn1cncn1)NCCCc1ccccc1	i	·	-0.26	·	-1
CC(=O)Nc1cccc(Nc2nc(-c3ccccc3F)nc3ccccc23)c1	i	·	-1.1	·	47
CC1=C(C)/C(=N/OC(=O)c2cccc([N+](=O)[O-])c2)C=CC1=O	i	1.7*	-1.8	1.6*	100*
O=C(N[C@@H](Cc1ccccc1)C(=O)O)c1ccncc1	i	·	-0.43	·	3
CCS(=O)(=O)N1CCN(C2Cc3ccccc3C2)CC1	i	96	-0.23	96	1
Cc1ccc(CC(NC(=O)c2ccccc2)C(=O)NC(C)C(=O)O)cc1 (stereo not drawn)	i	76	-0.95	92	84*
CC(C(=O)Nc1cccc([N+](=O)[O-])c1)n1nnc2ccccc21 (stereo not drawn)	i	95	-0.89	106	-1
Cc1onc(C(N)=O)c1C(=O)Nc1ncc(C(F)(F)F)cc1Cl	i	·	0.073	·	-8
Cn1c(SCC(=O)N2c3ccccc3CCc3ccccc32)nnc1-c1cc2ccccc2cc1O	i	68	-0.24	75	98*
COCCNC(=O)CSCc1cc(C)cc(C)c1	i	·	-0.42	·	-5
COc1ccc(-c2cn3c(C)c(C(=O)NCCN4CCOCC4)sc3n2)cc1	i	77	1.1	92	-4
Cc1onc(-c2c(F)cccc2Cl)c1C(=O)NCCO	i	·	-0.61	·	-2
Cc1nnc(SCc2nnc(-c3ccccc3Br)o2)s1	i	·	-0.74	·	0
Cc1[nH][nH]c(=O)c1C(c1ccc(-c2ccc(Cl)c(Cl)c2)o1)c1c(C)[nH][nH]c1=O	i	43	-1.8	49	100*
Nc1cc(C(=O)c2cccs2)ccc1Cl	i	·	-0.54	·	0
CCOCCn1c(N(C)Cc2ccccc2)nc2c1c(=O)[nH]c(=O)n2C	i	98	-0.42	97	-9
N#C/C(=C\c1cccs1)c1nc2ccccc2[nH]1	i	87	-0.35	80	60*
CN(c1ccccc1)S(=O)(=O)c1ccc(Cl)c(C(=O)Nc2ccc(-c3nc4ccccc4[nH]3)cc2)c1	i	33	1.4	33	96*
CCOc1cc(CNC(C)(C)C)ccc1OCC(=O)Nc1cccc(C(F)(F)F)c1	i	·	1.7	·	84*
CCOc1cc(CNCCc2ccc(S(N)(=O)=O)cc2)ccc1OCc1ccc(Cl)cc1	i	1.7*	0.58	1.4*	101*
COCCSc1nc2c(c(=O)[nH]c(=O)n2C)n1CCC(C)C	i	97	-0.096	104	-4
CN(C)/C=N/C(=S)Nc1ccc(Cl)cc1Cl	i	·	-0.64	·	-14
SMILES	Autophagy mod	PTEN del growth	Dynein cargo inh	bCat KO growth	Lmaj promast
COc1ccccc1OCCOCCOc1ccc(C)cc1[N+](=O)[O-]	i	88	0.61	89	55*
Cc1ccccc1C(=O)N(Cc1nc2ccccc2c(=O)[nH]1)C1CCCC1	i	·	-0.14	·	2
Cc1oc2ccc(NS(=O)(=O)c3ccc(C(C)(C)C)cc3)cc2c1C(=O)Nc1ccccc1	i	75	0.1	79	44
COC(=O)C(=Nc1ccccc1)/C(C(=O)C(=O)N(C)c1ccccc1)=C(\O)c1ccccc1	·	·	-0.37	·	·
Cc1ccc(C(=O)N/N=C/c2ccc(-c3ccccc3[N+](=O)[O-])o2)cn1	i	95	0.31	86	72*
OC1CCCN(Cc2ccc3ccc4cccc5ccc2c3c45)C1 (stereo not drawn)	i	2.2*	0.45	1.3*	78*
Cc1ccc(NC(=O)CSC(C)C(=O)NCCc2ccccn2)cc1 (stereo not drawn)	i	·	-0.17	·	4
CC(C)OCCCNc1ncnc2c1[nH]c1ccccc12	i	21	-1.9	14	70*
O=C(N/N=C/c1cc(Br)c(Br)s1)c1ccncc1	i	·	0.22	·	98*
Cc1nc(Nc2ccc(C(=O)O)cc2)nc(Nc2ccc(C(=O)O)cc2)c1[N+](=O)[O-]	i	·	-0.7	·	-2
Cc1ccc(-n2cc(C(=O)c3cc(Cl)ccc3O)cc(C#N)c2=O)cc1	i	43	-0.26	59	22
CCOc1cc(/C=N/NC(=O)c2cccc([N+](=O)[O-])c2)ccc1OS(=O)(=O)c1ccccc1	i	85	-0.76	90	78*
COc1ccc(C(=O)C2CCCN(Cc3cccn3-c3ccccn3)C2)c(OC)c1 (stereo not drawn)	i	·	-1.2	·	92*
CCOC(=O)c1cnc(-n2nc(C)cc2C)nc1NNc1nc(C)cc(C)n1	·	·	-0.47	·	·
Nc1c(Cl)ncnc1N/N=C/c1ccnc2ccccc12	i	97	0.54	96	-1
Cc1ccnc(SCc2cc(=O)c(OC(=O)c3ccc(Br)o3)co2)n1	i	64	-0.26	89	-4
CC(C)CC1c2[nH]c3ccccc3c2CCN1C(=O)CCC(=O)N(C)C (stereo not drawn)	i	·	-1.3	·	1
O=C(c1ccc(CS(=O)(=O)c2ccc(Br)cc2)o1)N1CCCCCC1	i	91	2.9	83	7
Cc1ccc(NC(=O)c2cc(N3C(=O)CCC3=O)ccc2N2CCOCC2)cc1	+	·	1.6	·	15
Cc1ccc(C)c(Oc2cc(NC(=O)CCCn3nc(C)c([N+](=O)[O-])c3C)cc([N+](=O)[O-])c2)c1	i	12	-0.6	33	7
CCOc1ccccc1CNC(=O)c1ccc(Sc2ccc(Cl)cc2)c(NC(C)=O)c1	i	86	-0.37	82	85*
COc1ccc(CCN2C(=O)CC(NNC(=O)c3ccc(F)cc3)C2=O)cc1OC (stereo not drawn)	i	96	1.4	91	3
O=c1cc(CN2CCC(Cc3ccccc3)CC2)nc2sccn12	i	·	-0.18	·	88*
O=C(c1c[nH]c(C(=O)C(Cl)(Cl)Cl)c1)c1ccc(F)cc1Cl	i	·	-2.2	·	71*
CC(C)(C)NCCOCCOc1ccc(Cl)cc1C(C)(C)C	i	·	2.3	·	91*
SMILES	Autophagy mod	PTEN del growth	Dynein cargo inh	bCat KO growth	Lmaj promast
CCOc1ccc(-c2nnc(SCc3nnc(-c4ccccc4)o3)n2-c2ccccc2F)cc1	i	68	2.6	72	99*
N#C/C(=C\c1ccncc1)c1nc2ccccc2o1	·	·	-0.28	·	·
Cc1onc(-c2ccccc2)c1C(=O)Oc1ccccc1	·	·	-1.2	·	·
CCOc1cccc(OCCCNCCCOC)c1	i	93	0.057	98	88*
CCOC(=O)c1cc(-c2ccccc2)sc1NC(=O)COC(=O)c1cccc(S(N)(=O)=O)c1	i	·	-0.29	·	28
CC(=O)[C@H]1[C@@H]2C(=O)N(c3cccc(Cl)c3)C(=O)[C@@H]2[C@H]2c3ccccc3C=CN21	i	91	-1.5	90	-3
COc1ccc(N(CC(=O)NCc2ccccc2)S(=O)(=O)c2c(C)nn(C)c2C)cc1	·	102	-0.22	91	-7
CC(C)(C)NC(=O)C(c1cccnc1)N(C(=O)c1ccc(Cl)nc1)C1CCCC1 (stereo not drawn)	i	·	-1	·	0
